High-throughput results: PubChem BioAssay, Sanford-Burnham Center for Chemical Genomics
A selection: hits, their analogues and other compounds. The true share with any hit is near 1.7%.
STEP block – STEP (human) phosphatase inhibition. recombinant STEP, OMFP fluorogenic substrate, fluorescence. inhibition, % at 20 µM. 360,000 compounds, 0.25% hits. AID 588621;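 active means inhibition at 20 µM, scaled per plate between control wells, above about 37%, limit read from the data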
Target sequence (P54829 whole entry, looked up): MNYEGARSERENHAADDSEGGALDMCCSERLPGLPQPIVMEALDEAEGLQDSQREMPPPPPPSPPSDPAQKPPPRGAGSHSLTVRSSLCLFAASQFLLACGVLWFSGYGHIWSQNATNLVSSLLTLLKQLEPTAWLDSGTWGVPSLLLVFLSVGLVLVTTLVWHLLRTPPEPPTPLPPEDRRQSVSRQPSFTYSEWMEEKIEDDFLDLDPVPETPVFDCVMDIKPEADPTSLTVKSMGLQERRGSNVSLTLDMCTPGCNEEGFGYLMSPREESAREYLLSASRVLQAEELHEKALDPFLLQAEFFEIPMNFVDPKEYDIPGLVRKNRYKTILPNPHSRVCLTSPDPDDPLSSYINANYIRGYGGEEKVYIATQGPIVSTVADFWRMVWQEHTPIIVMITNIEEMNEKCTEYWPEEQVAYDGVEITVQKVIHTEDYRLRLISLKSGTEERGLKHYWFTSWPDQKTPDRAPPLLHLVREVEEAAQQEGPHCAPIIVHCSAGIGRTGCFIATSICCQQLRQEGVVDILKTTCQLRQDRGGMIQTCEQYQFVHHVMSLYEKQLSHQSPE
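System: STEP (striatal-enriched tyrosine phosphatase) enzyme, cell-free; medium: Bis-Tris pH 6.0 buffer with DTT, detergent; dosing: 20 µM, 1% DMSO; times: reaction 20 min, ambient temperature; detection: fluorescence, 480/540 nm; read-out basis: normalized % inhibition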
DNMT1 block – inhibitors of human DNMT1. P26358. DNMT1 molecular beacon, Hinp1I cleavage, fluorescence. inhibition (reported as % activation of signal), % at 10 µM. 360,000 compounds, 0.83% hits. AID 588458; in the data active means inhibition above about 50%
SUMO1-SIM PPI – alters human SUMO1 binding to SIM partners; SUMO1 binding to a labelled peptide, TR-FRET, 1 h; 360,000 compounds, 0.33% hits; inhibition, % at 20 µM; P63165; in the data active means inhibition above about 37%
Target sequence (P63165 whole entry, looked up): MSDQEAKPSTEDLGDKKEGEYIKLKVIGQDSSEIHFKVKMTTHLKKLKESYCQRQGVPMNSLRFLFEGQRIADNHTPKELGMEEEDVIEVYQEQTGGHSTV
Scp1 inh – blocks human Scp-1 phosphatase activity; inhibition, % at 20 µM; Q9GZU7; AID 493091; 340,000 compounds, 0.88% hits; Recombinant Scp1, phosphopeptide, malachite green phosphate absorbance;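 active means inhibition above about 50% at 20 µM, limit read from the data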
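Material: truncated SCP-1 phosphatase (76-261aa) / Buffer or medium: 50 mM Tris acetate pH 5.5, 0.005% Tween-20, 10 mM MgCl2 / Compound dosing: one concentration, 20 µM, with 1.0% DMSO / Incubation: 45 min room-temperature reaction, 5 min colour, 30 min stabiliser / Detection: colorimetric free-phosphate detection, absorbance 630 nm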
LMPTP block – LMPTP (human) inhibition; P24666; recombinant LMPTP-A, OMFP fluorogenic substrate, fluorescence intensity; inhibition, % at 20 µM; 360,000 compounds, 0.22% hits; AID 651560;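 active means compounds that cut the enzyme signal by at least half of the control window in the single-dose screen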
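Test system: LMPTP-A phosphatase enzyme; input: 0.625 nM LMPTP-A final; reagent: OMFP substrate, 400 µM final; compound dosing: 20 µM single dose, 3% DMSO; incubation: 50 min dark incubation at room temperature; measured by: endpoint fluorescence intensity from OMFP dephosphorylation; measure: % inhibition relative to no-enzyme and uninhibited control wells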
Scp-1 conf – Scp-1 (human) inhibition, single-dose confirmed; shares compounds with Scp1 inh; recombinant SCP-1 catalytic domain, phosphate release, malachite green absorbance; inhibition, % at 20 µM; 2,500 compounds, 61% hits
Scp-1 MG ctr – counter-screen for Scp-1 inhibitors: colorimetric interference | 2,500 tested, under 10 active | shares compounds with Scp1 inh | Colorimetric interference counterscreen, malachite green absorbance 630 nm | AID 540313 | apparent inhibition (interference), % at 20 µM;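 further: compounds added after enzyme reaction finished so only phosphate colour detection is probed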
Scp-1 Tm shift – Scp-1 (human) binding by thermal shift; shares compounds with Scp1 inh; Recombinant SCP1, Sypro Orange thermal shift Tm; thermal shift relative to vanadate control, % at 40 µM; 1,500 compounds, 25% hits; AID 540329;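 active means substances whose mean melting-temperature shift, as a percentage of the reference inhibitor's shift, reaches about 5.3%, limit read from the data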
Beacon interf DR – shows spectral interference in the DNMT1 beacon assay. 200 tested, under 10 active. molecular beacon fluorescence, spectral interference counter-screen. shares compounds with DNMT1 block. IC50, µM; call rule not given here
DNMT1 confirm – DNMT1 inhibition confirmation, single concentration. DNMT1 molecular beacon HinP1I cleavage, fluorescence. AID 602385. inhibition, % at 10 µM. 2,300 compounds, 8% hits. shares compounds with DNMT1 block;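 active means average inhibition of at least 30% in the single-concentration confirmation test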
Beacon interf – shows spectral interference in the DNMT1 beacon assay | AID 602387 | activation (fluorescence interference), % at 10 µM | DNMT1 molecular beacon spectral interference counterscreen, fluorescence 485/520 | shares compounds with DNMT1 block | 2,300 compounds, 1% hits;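 active means activation of at least 30% at 10 µM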;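 further: DNMT1 catalytic domain with a HinP1I cleavage step and a FAM/dabcyl DNA beacon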
A number is an active result; . = inactive; / = not tested or not shown.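 How the source made its calls, unless noted: active means inhibition of at least 30% at 20 µM; inactive means the rest.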

SMILES | STEP block | DNMT1 block | SUMO1-SIM PPI | Scp1 inh | LMPTP block | Scp-1 conf | Scp-1 MG ctr | Scp-1 Tm shift | DNMT1 confirm | Beacon interf | others
Cc1[nH]c2ccccc2c1C(=O)COC(=O)C1CC(=O)N(Cc2ccco2)C1 (configuration not stated) | . | . | . | . | . | / | / | / | / | /
CC(C)(C)C1CCC(OCC(O)CN2CCCC2)CC1 (configuration not stated) | . | . | . | . | . | / | / | / | / | /
C=C(C)CCOC(=O)C(CC(=O)O)NCc1ccco1 (configuration not stated) | . | 63 | . | 86 | . | 67 | . | . | . | .
Cc1nn(C(C)C(=O)NC2C(=O)N3C(C(=O)O)=C(CSc4nnnn4C)CSC23)cc1Cl (configuration not stated) | . | . | . | . | . | / | / | / | / | /
COc1ccc(N(C(=O)Cn2nnc(-c3ccc(Cl)cc3)n2)C(C(=O)NCC2CCCO2)c2ccncc2)cc1 (configuration not stated) | . | . | . | . | . | / | / | / | / | /
Cc1cccn2c(=S)[nH]nc12 | . | . | . | . | . | / | / | / | / | /
Cc1ccccc1N=C(NO)c1cccnc1 | . | . | . | . | . | / | / | / | / | /
O=C(CN1CCOCC1)Nc1ccc(Cl)cn1 | . | . | . | . | . | / | / | / | / | /
CC1(C(=O)Nc2cccc(C(F)(F)F)c2)Cc2c(-c3ccccc3)ccnc2O1 (configuration not stated) | . | . | . | / | . | / | / | / | / | /
NC(=O)c1ccc(NC(=O)COC(=O)c2cc3c(s2)CCC3)cc1 | . | 80 | . | 85 | . | 62 | . | . | . | .
O=C(c1ccco1)N1CCN(C(=O)c2ccc(-c3ccc([N+](=O)[O-])cc3)o2)CC1 | . | 63 | 74 | 90 | . | . | . | / | . | .
O=C(/C=C/c1ccccc1Cl)N1CCOCC1 | . | . | . | . | . | / | / | / | / | /
COc1ccc([N+](=O)[O-])cc1NC(=O)CCS(=O)(=O)c1ccc(Br)cc1 | . | 79 | . | 95 | . | 62 | . | . | . | .
COc1ccccc1N1C(=N)S/C(=C\c2ccc(-c3ccccc3C(=O)O)o2)C1=O | . | 73 | . | 62 | . | 49 | . | 8.3 | . | .
COc1ccccc1NC(=O)NNC(=O)COc1ccc2ccccc2c1 | . | . | . | . | . | / | / | / | / | /
Cc1c2cnn(CC(=O)Nc3c(F)c(F)cc(F)c3F)c(=O)c2c(C)n1Cc1ccccc1F | . | 91 | . | 69 | . | 77 | . | 7.2 | . | . | Beacon interf DR=.
O=c1cc(CSc2nnc(-c3cccs3)n2Cc2ccccc2)nc2sc3ccccc3n12 | . | 96 | . | 75 | . | 68 | . | . | . | .
N#Cc1c(NC(=O)c2ccco2)sc2c1CCC2 | . | 54 | . | 63 | . | 56 | . | . | . | .
CCc1ccc(Nc2nnc(SCC(=O)NC(=O)CN3CCCC3=O)s2)cc1 | . | 64 | . | 65 | . | 48 | . | . | . | .
COc1ccccc1/C=c1\sc2nc(-c3ccco3)nn2c1=O | . | 106 | . | 69 | . | 72 | . | 7.8 | . | .
Cc1cccc(NC(=O)CNC(=O)CCc2nc3sc4c(c3c(=O)[nH]2)CCCC4)c1C | . | 84 | . | 73 | . | 75 | . | 13 | . | .
Cn1c(SCC(=O)Nc2ccccc2)nnc1-c1ccc(NC(=O)CCc2ccccc2)cc1 | . | . | . | . | . | / | / | / | / | /
Cc1nc2ccccn2c1C(=O)N/N=C/c1ccc([N+](=O)[O-])o1 | . | 64 | . | 67 | . | 53 | . | 12 | . | .
Cc1ccc(C=C2C(=O)c3ccccc3C2=O)o1 | . | 70 | . | 55 | . | 59 | . | 6.2 | . | .
C=CCn1c(COc2ccc(F)cc2)nnc1SCC(=O)NC(=O)NCc1ccco1 | . | 74 | . | 61 | . | 56 | . | . | . | .
SMILES | STEP block | DNMT1 block | SUMO1-SIM PPI | Scp1 inh | LMPTP block | Scp-1 conf | Scp-1 MG ctr | Scp-1 Tm shift | DNMT1 confirm | Beacon interf | others
COC(=O)N/N=C/c1ccc(OC(=O)/C=C/c2ccco2)cc1 | . | 53 | . | 56 | . | . | . | / | . | .
C=C(C)C(=O)Nc1cccc(C2=NOC3(C2)C[C@@H](C(N)=O)N(C(=O)c2cc([N+](=O)[O-])cc([N+](=O)[O-])c2)C3)c1 (some centres not stated) | . | 87 | 46 | 61 | . | 49 | . | . | . | .
O=C(CCc1ccccc1)NNC(=O)COc1ccccc1Cl | . | . | . | . | . | / | / | / | / | /
O=C(COC(=O)c1cc2c(s1)CCC2)Nc1ccc(F)cc1 | . | 66 | . | 68 | . | 74 | . | . | . | . | Beacon interf DR=.
CCOc1ccc(CCNC(=O)C2CC(C)=CCC2C(=O)O)cc1OCC (configuration not stated) | . | 53 | 56 | 87 | . | 58 | . | . | . | .
c1ccc(-c2cc(-c3nn4c(-c5ccco5)nnc4s3)c3ccccc3n2)cc1 | . | 55 | . | 92 | . | 43 | . | 7.3 | . | .
N#Cc1ccccc1S(=O)(=O)N1CCN(C(=O)C2COc3ccccc3O2)CC1 (configuration not stated) | . | 67 | . | 74 | . | 73 | . | . | . | .
COc1ccccc1NC(=O)Cn1cncc1-c1ccc([N+](=O)[O-])cc1 | . | . | . | . | . | / | / | / | / | /
C/C(=N\Nc1ccc(Cl)c(C(=O)O)c1)c1cccs1 | . | . | . | . | . | / | / | / | / | /
O=C(CCS(=O)(=O)c1ccc(Br)cc1)Nc1cc(F)ccc1F | . | 62 | . | 73 | . | 58 | . | . | . | .
C[C@@H](c1ccccc1)N1C[C@@H](COCc2ccccc2)Oc2cc(N3CCC[C@H]3CO)ccc2S1(=O)=O | / | / | . | / | . | / | / | / | / | /
O=[N+]([O-])c1cccc(-c2c(-c3ccccc3)ncc3cc(F)ccc23)c1 | . | . | . | . | . | / | / | / | / | /
Cc1ccc(C(=O)Oc2ccc(C(=O)COC(=O)C3CC(=O)N(Cc4ccco4)C3)cc2)cc1 (configuration not stated) | . | 66 | . | 60 | . | 48 | . | . | . | .
